Converted amounts (≈) assume the structure as drawn.
Legend:
[1] = system: PANC-1; assay: Inhibitory activity against growth of PANC-1 tumor cell line was determined by MTT assay; format: functional, cell-based; details: Homo sapiens
Summary of the method: (§1)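 Exponentially growing cells seeded at 2 × 10^4 ~ 5 × 10^4 cells/well in RPMI-1640, drug-treated, then incubated 72 h. MTT (5 mg/mL stock) added, 4 h at 37 °C. Formazan dissolved in DMSO at rt, absorbance read at 540 nm. IC50 from plot of log drug concentration versus growth rate of treated cells.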

[2] = system: HT-29; assay: Inhibitory activity against growth of HT-29 colon tumor cell line was determined by MTT assay; format: functional, cell-based; details: Homo sapiens; summary of the method: as §1
[3] = system: BeWo; assay: Inhibitory activity against growth of BeWO placental tumor cell line was determined by MTT assay; format: functional, cell-based; details: Homo sapiens; summary of the method: as §1
[4] = system: HT-29; assay: Percentage of apoptotic HT-29 cells after 24 H treatment with 10 ug/mL concentration of compound; format: functional, Homo sapiens
Summary of the method: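 HT-29 cells exposed to compound at 10 μg/mL for 24 h. Apoptotic cell percentage measured by flow cytometry (FACScan). Mean ± SEM of at least three separate experiments.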

[5] = system: B16; assay: Inhibitory activity against growth of B16 mouse melanoma cell line was determined by MTT assay; format: functional, cell-based; summary of the method: as §1

| Compound | IC50 [1] [µg/mL] | IC50 [2] [µg/mL] | IC50 [3] [µg/mL] | Apoptotic cells [4] [%] | IC50 [5] [µg/mL] |
| --- | --- | --- | --- | --- | --- |
| CC(C)[C@H]1C(=O)OC[C@@H](NC(=O)c2cnc3ccccc3n2)C(=O)N[C@@H](C)C(=O)N(C)[C@H]2CSCSC[C@@H](C(=O)N1C)N(C)C(=O)[C@H](C)NC(=O)[C@H](NC(=O)c1cnc3ccccc3n1)COC(=O)[C@H](C(C)C)N(C)C2=O | 4 (≈ 3.63 µM) | 5 (≈ 4.54 µM) | 2.7 (≈ 2.45 µM) | 28.9 | 1.4 (≈ 1.27 µM) |
| CC(C)[C@H]1C(=O)OC[C@@H](NC(=O)c2cnc3ccccc3n2)C(=O)N[C@@H](C)C(=O)N(C)[C@H]2CSC[S+]([O-])C[C@@H](C(=O)N1C)N(C)C(=O)[C@H](C)NC(=O)[C@H](NC(=O)c1cnc3ccccc3n1)COC(=O)[C@H](C(C)C)N(C)C2=O (stereo not given in full) | > 20 | > 20 | > 20 | – | > 20 |
| CC(C)[C@H]1C(=O)OC[C@@H](NC(=O)c2cnc3ccccc3n2)C(=O)N[C@@H](C)C(=O)N(C)[C@H]2C[S+]([O-])C[S+]([O-])C[C@@H](C(=O)N1C)N(C)C(=O)[C@H](C)NC(=O)[C@H](NC(=O)c1cnc3ccccc3n1)COC(=O)[C@H](C(C)C)N(C)C2=O (stereo not given in full) | > 20 | > 20 | > 20 | – | > 20 |
| CC(C)[C@H]1C(=O)OC[C@@H](NC(=O)c2cnc3ccccc3n2)C(=O)N[C@@H](C)C(=O)N(C)[C@H]2CS(=O)(=O)CS(=O)(=O)C[C@@H](C(=O)N1C)N(C)C(=O)[C@H](C)NC(=O)[C@H](NC(=O)c1cnc3ccccc3n1)COC(=O)[C@H](C(C)C)N(C)C2=O | > 20 | > 20 | > 20 | – | > 20 |
| CC(C)[C@@H]1NC(=O)[C@@H]2CS(=O)(=O)CS(=O)(=O)C[C@H](NC(=O)[C@H](C)NC(=O)[C@H](NC(=O)c3cnc4ccccc4n3)COC1=O)C(=O)N[C@@H](C(C)C)C(=O)OC[C@@H](NC(=O)c1cnc3ccccc3n1)C(=O)N[C@@H](C)C(=O)N2 | > 20 | > 20 | > 20 | – | > 20 |
| CC(C)[C@@H]1NC(=O)[C@@H]2CSCSC[C@H](NC(=O)[C@H](C)NC(=O)[C@H](NC(=O)c3cnc4ccccc4n3)COC1=O)C(=O)N[C@@H](C(C)C)C(=O)OC[C@@H](NC(=O)c1cnc3ccccc3n1)C(=O)N[C@@H](C)C(=O)N2 | > 20 | > 20 | > 20 | – | > 20 |
| CS[C@H]1SC[C@H]2C(=O)N(C)[C@@H](C(C)C)C(=O)OC[C@@H](NC(=O)c3cnc4ccccc4n3)C(=O)N[C@@H](C)C(=O)N(C)[C@@H]1C(=O)N(C)[C@@H](C(C)C)C(=O)OC[C@@H](NC(=O)c1cnc3ccccc3n1)C(=O)N[C@@H](C)C(=O)N2C [ECHINOMYCIN] | 1.8 (≈ 1.63 µM) | 2.2 (≈ 2 µM) | 1 (≈ 0.908 µM) | 47.5 | 0.4 (≈ 0.363 µM) |

From ChEMBL document CHEMBL1147412, “Synthesis and biological activity of new quinoxaline antibiotics of echinomycin analogues” (Bioorg Med Chem Lett, 2004)
